In this assay the target is Metabotropic glutamate receptor 8 (Rattus norvegicus) (UniProt P70579). The assay is described as follows: rat mGlu8 allosteric modulation, glutamate curve shift, profiling panel, selectivity assay for mGlu5 PAM project, thallium flux, HEK/GIRK cells (AID 588732). The note with it: glutamate CRC shift, at 10 µM; for Emax: measured here: glutamate max response with compound. A digest of the protocol:
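Test system: rat mGlu8 receptor expressed in HEK/GIRK cells; Also added: glutamate agonist concentration-response curve; Compound: 10 µM test compound, single dose; Controls: glutamate curve without test compound as reference; Read-out: glutamate EC50 shift and %Emax versus no-compound curve; Measured by: FluoZin2 fluorescence slope reporting thallium flux.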

Activity calls are given as the source filed them.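 The calls were made as follows: active = compound shifting glutamate potency twofold either way, or pushing peak response under 75% or over a set limit; inactive = the rest.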

Chain of Metabotropic glutamate receptor 8 (Rattus norvegicus) (P70579 whole entry, looked up): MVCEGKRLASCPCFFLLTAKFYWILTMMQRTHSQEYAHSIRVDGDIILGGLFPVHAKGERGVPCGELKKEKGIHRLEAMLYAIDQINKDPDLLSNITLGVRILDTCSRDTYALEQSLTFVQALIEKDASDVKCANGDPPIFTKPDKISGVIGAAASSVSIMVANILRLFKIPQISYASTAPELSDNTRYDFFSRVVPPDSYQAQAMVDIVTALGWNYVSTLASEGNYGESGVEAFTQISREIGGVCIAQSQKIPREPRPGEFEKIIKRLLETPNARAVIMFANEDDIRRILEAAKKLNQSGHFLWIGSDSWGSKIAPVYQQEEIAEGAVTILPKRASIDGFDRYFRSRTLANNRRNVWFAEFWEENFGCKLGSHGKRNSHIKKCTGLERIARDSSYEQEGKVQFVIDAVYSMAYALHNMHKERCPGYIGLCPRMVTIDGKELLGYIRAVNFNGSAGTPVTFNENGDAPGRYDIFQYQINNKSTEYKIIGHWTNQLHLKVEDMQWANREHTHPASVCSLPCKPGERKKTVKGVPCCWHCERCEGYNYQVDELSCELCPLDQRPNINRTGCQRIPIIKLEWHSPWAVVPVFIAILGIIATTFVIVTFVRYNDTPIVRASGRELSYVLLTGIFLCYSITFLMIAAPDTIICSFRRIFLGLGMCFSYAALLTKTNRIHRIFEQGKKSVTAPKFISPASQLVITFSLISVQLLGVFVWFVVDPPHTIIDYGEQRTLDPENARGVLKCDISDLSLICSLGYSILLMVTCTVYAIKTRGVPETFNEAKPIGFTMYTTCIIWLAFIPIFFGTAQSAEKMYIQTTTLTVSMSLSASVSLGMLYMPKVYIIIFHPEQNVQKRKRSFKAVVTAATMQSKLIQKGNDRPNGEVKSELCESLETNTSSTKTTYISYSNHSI

Consider `CC1(NC(=O)c2ccc(C#Cc3cccc(F)c3)cn2)COC1`, for which the fold shift was 1.1 (inactive) and the Emax (commonly the maximal effect, on the per cent scale that the assay sets) was found to be 92%.

Regarding `C[C@@H](NC(=O)c1ccc(C#Cc2cccc(F)c2)cn1)C(C)(C)O`, the fold shift was 1.36 (inactive) and the maximal effect (Emax) is 89%.

Values taken from PubChem BioAssay AID588732 (Vanderbilt Specialized Chemistry Center, 2011).
